ChEMBL document CHEMBL1140336, “Synthesis, structure-activity relationships, and biological evaluation of fatty alcohol phosphates as lysophosphatidic acid receptor ligands, activators of PPARgamma, and inhibitors of autotaxin” (J Med Chem, 2005)

Legend:
[1] = biological target: T1, Lysophosphatidic acid receptor 1 (Homo sapiens, UniProt Q92633); assay: (§1) Inhibition of LPA-induced calcium transients in RH7777 rat hepatoma cells expressing LPA1 receptor; No effect; format: functional, cell-based
In short: (§2)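 Fura-2 Ca2+ assay. RH7777 cells stably expressing LPA1, LPA2 or LPA3, or PC-3 cells (endogenous LPA1-3), seeded at 50000 cells/well on poly-D-lysine and grown overnight. Serum-starved in modified Krebs, pH 7.4, for 6-8 h (PC-3: 12 h), then Fura-2 AM loaded for 35 min. Compound added at 15 s; wells read 80-120 s. Transient taken as peak minus baseline 340/380 ratio. Antagonism: LPA 18:1 coapplied; highest concentration 30 μM.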

[2] = Inhibition of LPA-induced calcium transients in PC-3 cells; format: functional, cell-based, Homo sapiens
In short: (§3)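 PC-3 human prostate cancer cells, which express LPA1-3 endogenously, 50000 cells/well. Serum-starved 12 h in modified Krebs, loaded with Fura-2 AM, read in a FlexStation. Ca2+ transient = 340/380 ratio peak minus baseline. Agonism (Emax as % of maximal LPA 18:1 response) and inhibition of LPA-induced transients were measured.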

[3] = biological target: T2, Lysophosphatidic acid receptor 3 (Homo sapiens, UniProt Q9UBY5); assay: Inhibition of LPA-induced calcium transients in RH7777 rat hepatoma cells expressing LPA3 receptor; No effect; format: functional, cell-based; in short: as §2
T2 sequence (Q9UBY5 whole entry): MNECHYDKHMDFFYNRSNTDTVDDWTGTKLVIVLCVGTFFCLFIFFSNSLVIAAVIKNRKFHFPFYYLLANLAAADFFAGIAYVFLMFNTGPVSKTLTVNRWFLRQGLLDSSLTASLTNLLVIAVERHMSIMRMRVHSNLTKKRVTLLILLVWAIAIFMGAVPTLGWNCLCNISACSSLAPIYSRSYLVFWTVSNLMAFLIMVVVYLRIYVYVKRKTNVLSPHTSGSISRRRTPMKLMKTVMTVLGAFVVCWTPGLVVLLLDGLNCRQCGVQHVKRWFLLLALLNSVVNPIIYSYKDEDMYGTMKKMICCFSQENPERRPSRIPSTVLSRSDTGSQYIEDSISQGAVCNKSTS

[4] = biological target: T1, Lysophosphatidic acid receptor 1; assay: as §1; format: functional, cell-based; remark: listed apart in the source
[5] = biological target: T3, Lysophosphatidic acid receptor 2 (Homo sapiens, UniProt Q9HBW0); assay: Inhibition of LPA-induced calcium transients in RH7777 rat hepatoma cells expressing LPA2 receptor; No effect; format: functional, cell-based; in short: as §2
Homo sapiens [6] = species on record: Homo sapiens; assay: Maximal shape change of human platelets induced by the compound; format: functional
In short: (§4)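 Washed human platelets, aspirin-treated and isolated with apyrase, at 4 × 10^5/μL in HEPES buffer pH 7.4, stirred at 37 °C. Lipids given as BSA complexes (4:1). Shape change read as the fall in light transmission in an aggregometer. […] Mean ± SD across different donors.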

Homo sapiens [7] = species on record: Homo sapiens; assay: Concentration of compound (after 5 min of addition) that induce LPA expressed in human platelets; format: functional; in short: as §4
[8] = biological target: T2, Lysophosphatidic acid receptor 3; assay: (§5) Inhibition of LPA-induced calcium transients in RH7777 rat hepatoma cells expressing LPA3 receptor; format: functional, cell-based; in short: as §2
[9] = biological target: T3, Lysophosphatidic acid receptor 2; assay: (§6) Inhibition of LPA-induced calcium transients in RH7777 rat hepatoma cells expressing LPA2 receptor; format: functional, cell-based
[10] = biological target: T2, Lysophosphatidic acid receptor 3; assay: Binding affinity for Lysophosphatidic acid receptor 3 expressed in RH7777 rat hepatoma cells; format: cell-based; in short: as §2
[11] = biological target: T1, Lysophosphatidic acid receptor 1; assay: (§7) Inhibition of LPA-induced calcium transients in RH7777 rat hepatoma cells expressing LPA1 receptor; format: functional, cell-based; in short: as §2
[12] = Binding affinity for Lysophosphatidic acid receptor in PC-3 cells; format: cell-based, Homo sapiens; in short: as §2
Homo sapiens [13] = species on record: Homo sapiens; assay: Inhibitory concentration of compound (after 5 min of incubation) against LPA human platelets
[14] = biological target: T3, Lysophosphatidic acid receptor 2; assay: as §6; format: functional, cell-based; in short: as §2; remark: listed apart in the source
[15] = biological target: T3, Lysophosphatidic acid receptor 2; assay: Binding affinity for Lysophosphatidic acid receptor 2 expressed in RH7777 rat hepatoma cells; format: cell-based
[16] = biological target: T1, Lysophosphatidic acid receptor 1; assay: Binding affinity for Lysophosphatidic acid receptor 1 expressed in RH7777 rat hepatoma cells; format: cell-based; in short: as §2
[17] = Percent maximal efficacy in PC-3 cells; format: functional, Homo sapiens; in short: as §3
[18] = biological target: T1, Lysophosphatidic acid receptor 1; assay: as §7; format: functional, cell-based; remark: listed apart in the source
[19] = biological target: T2, Lysophosphatidic acid receptor 3; assay: as §5; format: functional, cell-based; remark: listed apart in the source
[20] = Homo sapiens, PC-3, read-out: IC50

T1 sequence (Q92633 whole entry): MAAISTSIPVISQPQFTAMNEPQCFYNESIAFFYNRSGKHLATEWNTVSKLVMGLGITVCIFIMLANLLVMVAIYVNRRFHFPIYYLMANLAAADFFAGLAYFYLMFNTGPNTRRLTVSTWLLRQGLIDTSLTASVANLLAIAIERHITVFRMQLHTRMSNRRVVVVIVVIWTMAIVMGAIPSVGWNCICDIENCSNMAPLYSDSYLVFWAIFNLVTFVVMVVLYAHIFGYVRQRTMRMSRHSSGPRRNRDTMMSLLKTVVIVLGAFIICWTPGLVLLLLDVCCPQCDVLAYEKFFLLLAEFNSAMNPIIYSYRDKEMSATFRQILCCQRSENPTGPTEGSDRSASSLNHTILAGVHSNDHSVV
T3 sequence (Q9HBW0 whole entry): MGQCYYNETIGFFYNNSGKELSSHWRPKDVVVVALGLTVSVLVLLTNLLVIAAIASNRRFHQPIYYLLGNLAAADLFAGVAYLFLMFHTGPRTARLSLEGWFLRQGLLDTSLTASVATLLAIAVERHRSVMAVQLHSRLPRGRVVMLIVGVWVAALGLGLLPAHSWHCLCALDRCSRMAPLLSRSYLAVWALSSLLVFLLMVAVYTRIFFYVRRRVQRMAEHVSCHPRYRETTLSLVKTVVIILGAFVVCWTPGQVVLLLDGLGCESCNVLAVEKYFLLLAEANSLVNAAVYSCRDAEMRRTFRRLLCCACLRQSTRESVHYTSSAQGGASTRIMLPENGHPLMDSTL

| Compound | EC50 [1] | EC50 [3] | IC50 [4] | IC50 [5] | IC50 [8] | Ki [10] | IC50 [2, 20] | Ki [12] | further results |
| --- | --- | --- | --- | --- | --- | --- | --- | --- | --- |
| CCCCCCCCCCCCCCOP(O)(O)=S [THIOPHOSPHORIC ACID TETRADECYL ESTER] | Not Active | Not Active | Not Active | Not Active |  |  |  |  | EC50 [2]: Not Active; IC50 ([2]; pc-3): Not Active |
| CCCCCCCC/C=C/CCCCCCCC(=O)OCC(O)COP(=O)(O)O (stereo not drawn) [OLEOYL] |  |  |  |  |  |  |  |  | Emax (Homo sapiens [6]): 120%; EC50 (Homo sapiens [7]): 0.009 µM |
| CC/C=C/CCCCCCCCCCOP(=O)(O)O | Not Active | Not Active |  | Not Active | 0.103 µM | 0.04 µM |  |  | EC50 [9]: 4.1 µM |
| C=CCCCCCCCCOP(=O)(O)O | Not Active | Not Active |  | Not Active |  |  | 1.51 µM | 0.574 µM | IC50 [11]: > 10 µM |
| CCCCCCCCCCOP(O)(O)=S [THIOPHOSPHORIC ACID DECYL ESTER] | Not Active | Not Active | Not Active | Not Active |  |  | 1.22 µM | 0.521 µM |  |
| CC/C=C/CCCCCCCCOP(=O)(O)O | Not Active | Not Active |  | Not Active | 0.032 µM | 0.027 µM | 0.916 µM | 0.39 µM | Emax (Homo sapiens [6]): 89%; IC50 [11]: > 10 µM; IC50 (Homo sapiens [13]): 0.7 µM; EC50 (Homo sapiens [7]): 1.5 µM; EC50 [14]: 0.717 µM |
| CCCCCCCCCCCCOP(O)(O)=S [THIOPHOSPHORIC ACID DODECYL ESTER] | Not Active | Not Active | Not Active | Not Active |  |  | 2.84 µM | 1.3 µM |  |
| CCCCCCCCCCCCP(=O)(O)O | Not Active | Not Active | Not Active | Not Active | 0.654 µM | 0.303 µM | 2.64 µM | 1.27 µM | EC50 [5]: Not Active |
| CCCCCCCCCCCCCCP(=O)(O)O | Not Active | Not Active |  |  | 3.1 µM | 1.12 µM | 9.67 µM | 4.62 µM | Emax (Homo sapiens [6]): 0%; IC50 [11]: ~10 µM; IC50 (Homo sapiens [13]): 33 µM; IC50 [14]: 5.5 µM; Ki ([15]; read-out: Ki): 3.55 µM; EC50 [5]: Not Active |
| CCCCCCCCCCOP(=O)(O)O [PHOSPHORIC ACID MONODECYL ESTER] | Not Active | Not Active | Not Active | Not Active | 0.384 µM | 0.121 µM |  |  |  |
| Cc1noc(-c2ccc(CSCCC(=O)O)cc2)c1NC(=O)OC(C)c1ccccc1Cl (stereo not drawn) | Not Active | Not Active |  | Not Active | 0.301 µM | 0.148 µM | 3.38 µM | 1.74 µM | IC50 [11]: 0.762 µM; Ki [16]: 0.425 µM; Ki ([15]; rh7777): Not Active; EC50 [5]: Not Active |
| CCCCCCCCCCCCOP(=O)(O)O [PHOSPHORIC ACID MONODODECYL ESTER] | Not Active | Not Active |  | Not Active | 0.128 µM | 0.061 µM |  |  | Emax (Homo sapiens [6]): 94%; IC50 [11]: 2.8 µM; IC50 (Homo sapiens [13]): 0.16 µM; EC50 (Homo sapiens [7]): 0.25 µM; Ki [16]: 1.35 µM |
| CCCC/C=C/CCCCCCCCOP(=O)(O)O | Not Active | Not Active |  | Not Active | 0.096 µM | 0.058 µM | 0.241 µM | 0.123 µM | EC50 [9]: 0.397 µM |
| CCCC/C=C/CCCCCCCCOP(O)(O)=S | Not Active | Not Active | Not Active | Not Active | 0.028 µM | 0.014 µM | 0.938 µM | 0.397 µM | EC50 [9]: 0.48 µM; Emax [17]: 40% |
| C=CCCCCCCCCOP(O)(O)=S | Not Active | Not Active | Not Active | Not Active |  |  | 1 µM | 0.533 µM | EC50 [9]: > 10 µM |
| CCCCCCCCCCCCCCCC(=O)OC[C@@H](O)COP(=O)(O)O |  |  |  |  |  |  |  |  | Emax (Homo sapiens [6]): 120%; IC50 (Homo sapiens [13]): 0.017 µM; EC50 (Homo sapiens [7]): 0.01 µM |
| CCCCCCCC/C=C/CCCCCCCCOP(=O)(O)O | Not Active | Not Active | Not Active | Not Active |  |  |  |  | IC50 [3]: Not Active; EC50 [5]: Not Active; Emax [17]: 11% |
| CCCCCCCC/C=C/CCCCCCCCOP(O)(O)=S |  |  | Not Active | Not Active |  |  |  |  | Emax (Homo sapiens [6]): 1.12%; IC50 (Homo sapiens [13]): 0.018 µM; EC50 [18]: 0.193 µM; EC50 [19]: 0.546 µM; EC50 [9]: 0.244 µM; EC50 (Homo sapiens [7]): 0.016 µM; IC50 [3]: Not Active; Emax [17]: 30% |
| CCCCCCCCCCP(=O)(O)O | Not Active | Not Active | Not Active | Not Active | 1.2 µM | 0.68 µM | 3.12 µM | 1.5 µM | EC50 [5]: Not Active |
| CCCCCCCCCCCCCCC(F)(F)P(=O)(O)O | Not Active | Not Active |  | Not Active |  |  |  |  |  |
| CCCCC/C=C/CCCOP(=O)(O)O | Not Active | Not Active |  | Not Active | 0.83 µM | 0.37 µM | 1.3 µM | 0.735 µM | IC50 [11]: > 10 µM; EC50 [14]: > 10 µM |
